Here are results for two compounds from ChEMBL document CHEMBL1132256, “Structure-activity relationships for substituted bis(acridine-4-carboxamides): a new class of anticancer agents” (J Med Chem, 1999).

For one assay, the system named is SK-OV-3. Description: inhibitory activity against ovarian carcinoma SKOV3 cell line. To be noted: Homo sapiens. The assay is classed as functional. In outline: (§1)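 Tested in the NCI human cell line panel. GI50 = drug concentration (nM) giving growth inhibition to 50% of controls; values below 10 nM were taken as 10 nM in calculations.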
In another assay the test system is NCI/ADR-RES. The assay is described as follows: inhibitory activity against multi drug resistant NCI/ADR cell line. It is filed as functional. To be noted: Homo sapiens. A digest of the protocol:
as §1

Another assay has as its system MCF7. Description: inhibitory activity against multi drug resistant MCF cell line. The assay is classed as functional. Conditions: Homo sapiens, in the assay text read “MCF7 cell line” for “multi drug resistant MCF cell line”. In outline:
as §1

In assay [1] the test system is Jurkat. The assay is described as follows: Ratio of inhibitory activity against amsacrine resistant jurkat cells to inhibitory activity against wild type human jurkat cells. The assay is classed as functional. A digest of the protocol:
(§2)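 Wild-type Jurkat (JLC) and its amsacrine-resistant (JLA) or doxorubicin-resistant (JLD) sublines each seeded at 3.75 × 10^3 cells/well, 4 days with drug, sulforhodamine read-out. IC50 (nM) for 50% of control cell number; ratio = resistant-line IC50 divided by JLC IC50. Duplicate assays, CV ca. 25%.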

A further assay relates to HT-29. Description: inhibitory activity against colon HT-29 cell line. The assay is classed as functional. To be noted: Homo sapiens. In outline: as §1
In another assay the test system is P388. The assay is described as follows: Inhibitory activity against Murine […]. The assay is classed as functional, cell-based. To be noted: Mus musculus. A digest of the protocol:
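Murine P388 leukemia cells seeded at 4.5 × 10^3 cells/well, cultured 3 days with drug; growth measured by [3H]TdR uptake. IC50 = drug concentration (nM) reducing cell number to 50% of controls. Independent assays in duplicate, CV ca. 25%.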

The subject of assay [2] is Lewis lung carcinoma cell line. Description: Inhibitory activity of tested against Murine Lewis lung carcinoma. It is filed as functional, cell-based. Conditions: Mus musculus. In outline:
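Lewis lung carcinoma (LLTC) cells at 10^3 cells/well, 4-day continuous drug exposure, growth read by sulforhodamine assay. IC50 (nM) = concentration giving 50% of control cell number. Duplicate independent assays, CV ca. 25%.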

In another assay the test system is HCT-116. The assay is described as follows: inhibitory activity against colon HCT116 cell line. To be noted: Homo sapiens. It is filed as functional. A digest of the protocol: as §1
Another assay deals with CAKI-1. The assay is described as follows: inhibitory activity against renal tumor […] cell line. The assay is classed as functional. Conditions: Homo sapiens. In outline: as §1
In assay [3] the test system is Jurkat. Description: Concentration required to inhibit 50% growth of human Jurkat cells. The assay is classed as functional, cell-based. A digest of the protocol: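 Jurkat leukemia (JLC) cells seeded at 3.75 × 10^3 cells/well and exposed to drug for 4 days; growth measured by sulforhodamine assay. IC50 = drug concentration (nM) reducing cell number to 50% of control cultures. Independent assays in duplicate, coefficients of variation ca. 25%.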

Assay [4] deals with Jurkat. Description: Ratio of inhibitory activity against doxorubicin resistant jurkat cells to inhibitory activity against wild type human jurkat cells. It is filed as functional. In outline: as §2

As to `CN(CCCNC(=O)c1cccc2cc3cccc(-c4ccccc4)c3nc12)CCCNC(=O)c1cccc2cc3cccc(-c4ccccc4)c3nc12`, the concentration for 50% growth inhibition (GI50) (usually the concentration giving 50% growth inhibition) came to 12 µM in the assay with SK-OV-3; 1790 nM with NCI/ADR-RES; 1020 nM in the assay with MCF7; 1620 nM with HT-29; 5.06 µM with HCT-116; 12 µM in the assay on CAKI-1. The Ratio is given as 0.5 in the assay on Jurkat [1] and 0.8 in the assay on Jurkat [4]. Further, the IC50 (usually the concentration needed to halve the response being measured) in the assay with P388 stood at 1230 nM; in assay [2] it was 1080 nM; in the assay with Jurkat [3], 2540 nM.
Consider `CN(CCCNC(=O)c1cccc2cc3cccc(Br)c3nc12)CCCNC(=O)c1cccc2cc3cccc(Br)c3nc12`, for which the 50% growth inhibitory concentration (GI50) is 0.166 µM with SK-OV-3; 110 nM in the assay on NCI/ADR-RES; 13 nM with MCF7; under 10 nM in the assay with HT-29; under 0.01 µM in the assay on HCT-116; under 0.01 µM with CAKI-1. For the same compound, the Ratio is reported as 0.4 in the assay on Jurkat [1] and 0.9 with Jurkat [4]. Further, the IC50 came out at 15 nM in the assay with P388, 6 nM in assay [2] and 24 nM with Jurkat [3].
